pIC50: −log10 of the molar value. One block for each compound: values may come before it. Activity calls are given as the source filed them. The calls are words filed in the database; no cut-off is given here.
Columns and labels:
Primary neuron [1] = assay: Neuroprotective activity against oxygen-glucose deprivation-induced cell death in Sprague-Dawley rat primary neuronal cells assessed as cell viability at 1 to 250 uM treated at onset of recovery period and measured at 24 hrs of recovery by MTT assay relative to control; format: functional, cell-based
Summary of the method: (§1)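 Rat cortical neurons from E16–17 Sprague-Dawley embryos, used at 6–7 days in serum-free medium. OGD: glucose-free medium bubbled with 95% N2/5% CO2, <0.1% O2, 6.5% CO2, 37 °C, 4 h. Compound added at start of 24 h normoxic recovery. Viability by MTT (0.2 mg/mL, 1.5 h), lysis with HCl/SDS, read at 595/690 nm, relative to 100% control. Four to eight culture batches, each in quadruplicate.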

Primary neuron [2] = assay: Neuroprotective activity against oxygen-glucose deprivation-induced cell death in Sprague-Dawley rat primary neuronal cells assessed as cell viability at 1 to 100 uM treated at onset of recovery period and measured at 24 hrs of recovery by MTT assay relative to control; format: functional, cell-based; summary of the method: as §1
Mus musculus [3] = assay: (§2) Neuroprotective activity in C57BL/6 mouse model of ischemia-induced cerebral ischemia model assessed as reduction in apoptosis in hippocampal CA1 region at 40 mg/kg, ip administered at onset of reperfusion period and measured at 5 days reperfusion post ischemia by TUNNEL assay relative to control; format: functional, organism-based
Mus musculus [4] = assay: (§3) Neuroprotective activity in C57BL/6 mouse model of ischemia-induced cerebral ischemia model assessed as reduction in apoptosis in cortical region at 40 mg/kg, ip administered at onset of reperfusion period and measured at 5 days reperfusion post ischemia by TUNNEL assay relative to control; format: functional, organism-based
Mus musculus [5] = assay: Neuroprotective activity in C57BL/6 mouse model of transient middle cerebral artery occlusion-induced ttransient focal cerebral ischemia assessed decrease in motor deficit by measuring improvement in grip strength at 40 mg/kg, ip measured after 48 hrs post dose by grip strength Test; format: functional; design: scale not given: the % may be the effect or the level left
[6] = Antioxidant activity assessed as superoxide anion scavenging activity at 0.1 mM pH 7.4 after 10 mins by NBT assay; format: functional
Summary of the method: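 Superoxide generated by xanthine/xanthine oxidase (0.07 U/mL) in 0.1 M phosphate buffer pH 7.4 containing NBT and compound at 0.1 mM final. After 10 min at rt, absorbance read at 560 nm. Caffeic acid as standard.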

[7] = Antioxidant activity assessed as hydroxyl radical scavenging activity at 0.1 mM measured after 30 mins; format: functional
Summary of the method: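 Hydroxyl radicals from Fe3+/ascorbic acid: EDTA 0.1 mM, Fe3+ 167 μM, DMSO 33 mM, compound 0.1 mM and ascorbic acid 10 mM in 50 mM phosphate buffer pH 7.4. Incubated 37 °C for 30 min, stopped with 17% w/v TCA. Read-out is inhibition of formaldehyde formation, given as % scavenging. Trolox as reference.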

[8] = Antioxidant activity assessed as ABTS radical cation scavenging activity by measuring trolox equivalents at 10 uL after 1 min; format: functional
Summary of the method: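 ABTS radical cation made from 2 mM aqueous ABTS plus 0.17 mM potassium persulfate in 20 mM phosphate buffer pH 7.4, kept 12–16 h dark at rt. Diluted with ethanol to A734 0.70, then mixed with 10 μL compound from 10 mM stock. Absorbance read at rt 1 min after mixing. Trolox as standard.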

Mus musculus [9] = assay: as §3, with “assessed” for “assessed as”, “neuronal cell death” for “apoptosis”, “Fluoro-Jade-staining” for “TUNNEL”, “assay based” for “assay”; format: functional, organism-based
[10] = Neuroprotective activity against oxygen-glucose deprivation-induced cell death in Sprague-Dawley rat primary neuronal cells assessed as cell viability at 250 uM treated at onset of recovery period and measured at 24 hrs of recovery by MTT assay relative to control; format: functional; details: Primary neuron, read-out: Activity; summary of the method: as §1
Mus musculus [11] = assay: as §2, with “assessed” for “assessed as”, “neuronal cell death” for “apoptosis”, “Fluoro-Jade-staining” for “TUNNEL”, “assay based” for “assay”; format: functional, organism-based
Mus musculus [12] = assay: Neuroprotective activity in C57BL/6 mouse model of transient middle cerebral artery occlusion-induced ttransient focal cerebral ischemia assessed decrease in size of ischemic lesion at 40 mg/kg, ip measured after 48 hrs post dose relative to control; format: functional, organism-based
[13] = Antiinflammatory activity assessed as NO release at 100 uM after 60 mins in presence of L-cysteine by Griess reagent-based relative to control; format: functional
Summary of the method: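 NO-release test: compound at 100 μM final (from DMSO) in 50 mM phosphate buffer pH 7.4 containing 1 mM L-cysteine, 60 min at 37 °C. Reaction mixture then treated with Griess reagent, left 10 min at rt, absorbance read at 540 nm. Sodium nitroprusside as standard. Mean of three to four determinations.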

Lipoxygenase = Lipoxygenase (Glycine max, UniProt Q39829); assay: Inhibition of soybean lipoxygenase using sodium linoleate as substrate by UV-based analysis
Summary of the method: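 Soybean lipoxygenase (enzyme 1/9 ×10⁻⁴ w/v in saline) incubated at rt with 0.1 mM sodium linoleate and compound in DMSO, at several concentrations from 1 to 100 µM diluted from 10 mM stock. Conversion to 13-hydroperoxylinoleic acid recorded at 234 nm; IC50 derived. NDGA as reference inhibitor.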

[14] = Antioxidant activity assessed as inhibition of linoleic acid peroxidation activity at 10 uL; format: functional; design: scale not given: the % may be the effect or the level left
Summary of the method: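 AAPH-initiated peroxidation of sodium linoleate dispersion (16 mM, 10 μL) in 0.05 M phosphate buffer pH 7.4 at 37 °C under air. Initiator was 50 μL of 40 mM AAPH, with 10 μL compound added. Conjugated diene hydroperoxide followed at 234 nm. Trolox as reference.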

Mus musculus [15] = assay: Neuroprotective activity in C57BL/6 mouse model of ischemia-induced cerebral ischemia model assessed reduction in neurodeficit score at 40 mg/kg, ip administered at onset of reperfusion period and measured at 5 days reperfusion post ischemia; format: functional, organism-based
[16] = Antioxidant activity assessed as DPPH free radical scavenging activity at 0.1 mM measured after 20 to 60 mins; format: functional
Summary of the method: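 DPPH 0.1 mM in absolute ethanol with compound at 0.1 mM final (from DMSO). Absorbance at 517 nm recorded after 20 and 60 min at rt. NDGA as standard.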

Rattus norvegicus = assay: Antiinflammatory activity in Fisher 344 rat model of carrageenan-induced edema assessed as inhibition of carrageenan-induced paw edema at 0.01 mmol/kg, ip dosed simultaneously with carrageenan injection relative to control; format: functional; details: Fisher 344, ip
Summary of the method: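 Fisher 344 rats (150–200 g), both sexes. Edema was induced by intradermal injection of 0.1 mL 2% carrageenan in water into the right hind paw. Compound was suspended in water with a few drops of Tween 80. Rats were euthanized 3.5 h later. The injected-minus-uninjected paw weight difference was compared with water or Tween-water controls as % inhibition. Mean of two experiments, n = 6 each.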

Primary neuron [17] = assay: Neuroprotective activity against oxygen-glucose deprivation-induced cell death in Sprague-Dawley rat primary neuronal cells assessed as cell viability at 0.3 to 100 uM treated at onset of recovery period and measured at 24 hrs of recovery by MTT assay relative to control; format: functional, cell-based; summary of the method: as §1
[18] = Neuroprotective activity against oxygen-glucose deprivation-induced cell death in Sprague-Dawley rat primary neuronal cells assessed as cell viability at 100 uM treated at onset of recovery period and measured at 24 hrs of recovery by MTT assay relative to control; format: functional; details: Primary neuron, read-out: Activity; summary of the method: as §1
Primary neuron [19] = assay: Neuroprotective activity against oxygen-glucose deprivation-induced cell death in Sprague-Dawley rat primary neuronal cells assessed as cell viability at 0.5 to 10 uM treated at onset of recovery period and measured at 24 hrs of recovery by MTT assay relative to control; format: functional, cell-based; summary of the method: as §1

Structure (SMILES): [O-]/[N+](=C\c1cc2cc(Cl)ccc2nc1Cl)Cc1ccccc1
- Activity (Primary neuron [1]): inactive

Structure (SMILES): [O-]/[N+](=C\c1cc2ccccc2nc1Cl)Cc1ccccc1
- Activity (Primary neuron [2]): inactive

Structure (SMILES): Cc1ccc2nc(Cl)c(/C=N/C(C)(C)C)cc2c1
- Activity (Primary neuron [1]): inactive

- pIC50 (Lipoxygenase): 4.24
Structure (SMILES): CC(C)(C)/[N+]([O-])=C/c1ccc(S(=O)(=O)[O-])cc1S(=O)(=O)[O-].[Na+].[Na+]
- Activity (Mus musculus [3]): inactive
- Activity (Mus musculus [4]): inactive
- Activity (Mus musculus [5]): 20.7%
- Activity [6]: inactive
- Activity [7]: 94%
- Activity [8]: inactive
- Activity (Mus musculus [9]): inactive
- viability at 250 µM [10]: 52.9%
- Activity (Mus musculus [11]): inactive
- Activity (Mus musculus [12]): inactive
- Activity [13]: 1%
- Activity [14]: inactive
- Activity (Mus musculus [15]): Active
- Activity [16]: inactive

Structure (SMILES): Cc1c(C)c2c(c(C)c1O)CCC(C)(C(=O)O)O2 (stereo unspecified)
- Activity [7]: 73%
- Activity [8]: 91%
- Activity [14]: 88%

Structure (SMILES): Cc1ccc2nc(O)c(/C=[N+](\[O-])Cc3ccccc3)cc2c1
- Activity (Primary neuron [1]): Active

Structure (SMILES): Cc1ccc2nc(Cl)c(/C=N/NCc3ccccc3)cc2c1
- Activity (Primary neuron [1]): inactive

Structure (SMILES): COc1ccc2cc(/C=[N+](\[O-])Cc3ccccc3)c(Cl)nc2c1
- Activity (Primary neuron [2]): inactive

Structure (SMILES): COc1ccc2c(c1)c(CC(=O)O)c(C)n2C(=O)c1ccc(Cl)cc1 [INDOMETHACIN]
- inhibition in vivo at 10 µmol/kg (Rattus norvegicus): 47%

- pIC50 (Lipoxygenase): 4.00
Structure (SMILES): COc1ccc2nc(Cl)c(/C=[N+](\[O-])Cc3ccccc3)cc2c1
- Activity [6]: 18%
- Activity [7]: 65%
- Activity [8]: inactive
- Activity (Primary neuron [17]): inactive
- Activity [13]: 12.5%
- Activity [14]: 100%
- Activity [16]: 3%

Structure (SMILES): COc1ccc(OC)c2nc(Cl)c(/C=[N+](\[O-])Cc3ccccc3)cc12
- Activity (Primary neuron [2]): inactive

- pIC50 (Lipoxygenase): 4.44
Structure (SMILES): CC(C)(C)/[N+]([O-])=C/c1cc2ccccc2nc1O
- Activity [6]: 23%
- Activity [7]: 99%
- Activity [8]: 6%
- viability at 250 µM [10]: 55%
- viability at 100 µM [18]: 48.8%
- Activity [14]: 100%
- Activity [16]: inactive

Structure (SMILES): COc1nc2ccc(C)cc2cc1/C=[N+](\[O-])Cc1ccccc1
- Activity (Primary neuron [2]): inactive

Structure (SMILES): COc1nc2ccccc2cc1/C=[N+](\[O-])Cc1ccccc1
- Activity (Primary neuron [2]): inactive

Structure (SMILES): Cc1ccc2nc(N(C)C)c(/C=[N+](\[O-])Cc3ccccc3)cc2c1
- Activity (Primary neuron [1]): Active

Structure (SMILES): Cc1ccc2nc(Cl)c(/C=N/OCc3ccccc3)cc2c1
- Activity (Primary neuron [19]): inactive
